Measured values as given in the array DNA melting data of Ke et al. (doi:10.1101/2024.01.08.574731).

What was measured:
[1] = melting temperature; fluorescence melt of hairpins on a sequencing array, two-state fit, raised by 9.35 °C to match UV melts; conditions: sodium 0.088 M
Summary of the method: (§1)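 Bootstrapped two-state fits yielded melting temperature and folding enthalpy for library hairpins. Cy3 fluorescence, with annealed Cy3 and quencher oligos, was imaged on a sequenced MiSeq flow cell in 50 mM Na-HEPES pH 8.0, 25 mM NaCl in 2.5 °C steps up to 60 °C, and normalised to pre-quench Cy3 and to control constructs. Four replicates were combined by inverse variance, and fitted temperatures were raised by 9.35 °C to match UV melts.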

[2] = folding enthalpy; higher = less favourable; fluorescence melt of hairpins on a sequencing array, two-state fit; conditions: sodium 0.088 M
Summary of the method: as §1

| Sequence | Tm [1] [°C] | folding enthalpy [2] [kcal/mol] |
| --- | --- | --- |
| GCTTCCGAAAGGACTAGC ((((((....)))..))) | 35.7 | -16.2 |
| GCTTCCGAAAGGAGAAGC ((((((....)))..))) | 45.7 | -25.6 |
| GCTTCCGAAAGGATCAGC ((((((....)))..))) | 34 | -21.7 |
| GCTTCCTCGAAAGAGAGC (((..(((....)))))) | 28.9 | -12.7 |
| GCTTCGCGAAAGCAAAGC ((((.((....)).)))) | 57.3 | -23.8 |
| GCTTCGCGAAAGCCACGC ((.(.((....)).).)) | 27.8 | -8.03 |
| GCTTCGCGAAAGCCTAGC (((..((....))..))) | 37.4 | -14.7 |
| GCTTCGCGAAAGCGAGC (((.(((....)))))) | 61.4 | -15.6 |
| GCTTCGCGAAAGCGCTGC ((..(((....)))..)) | 41.4 | -22.9 |
| GCTTCGCGAAAGCGGTGC ((..(((....)))..)) | 49.3 | -14.6 |
| GCTTCGCGAAAGCGTGGC ((..(((....)))..)) | 53.3 | -17.4 |
| GCTTCGCGAAAGCTAGGC ((.(.((....)).).)) | 35.2 | -17.3 |
| GCTTCGGGAAACCGGAGC (((.(((....))).))) | 56.5 | -41.5 |
| GCTTCTCGAAAGAGGAGC (((.(((....))).))) | 56.1 | -36.1 |
| GCTTCTCGAAAGAGTAGC (((.(((....))).))) | 47.9 | -31.1 |
| GCTTCTGGAAACAAAAGC ((((.((....)).)))) | 28.8 | -13.1 |
| GCTTCTTCGAAAGAAAGC (((..(((....)))))) | 30.3 | -16 |
| GCTTGAGGAAACTCGAGC (((.(((....))).))) | 51.5 | -41.5 |
| GCTTGATCGAAAGATAGC (((..(((....)))))) | 29.4 | -17.7 |
| GCTTGCCGAAAGGCCAGC (((.(((....))).))) | 54.1 | -27.9 |
| GCTTGCGAAAGCAAAGC ((((((....))).))) | 61.4 | -22.8 |
| GCTTGCGAAAGCAAGAGC ((((((....)))..))) | 56.3 | -12.3 |
| GCTTGCGAAAGCAGGAGC ((((((....)))..))) | 51.4 | -14.3 |

| Sequence | Tm [1] [°C] | folding enthalpy [2] [kcal/mol] |
| --- | --- | --- |
| GCTTGGCGAAAGCAAAGC ((((.((....)).)))) | 63.7 | -36.5 |
| GCTTGGCGAAAGCCACGC ((.((((....)))).)) | 58.5 | -19 |
| GCTTGGCGAAAGCGTAGC (((..((....))..))) | 39.6 | -16.2 |
| GCTTGGGCGAAAGCCAGC (((..(((....)))))) | 48.6 | -12.9 |
| GCTTGGGGAAACCTAAGC ((((.((....)).)))) | 47.8 | -32.1 |
| GCTTGTCGAAAGACGAGC (((.(((....))).))) | 61.3 | -36.9 |
| GCTTGTGCGAAAGCAAGC (((..(((....)))))) | 46.5 | -22.9 |
| GCTTGTGGAAACATAGGC ((.(.((....)).).)) | 32 | -14.7 |
| GCTTTACCGAAAGGTAGC (((..(((....)))))) | 37.7 | -13 |
| GCTTTACGAAAGTAGAGC (((.(((....))).))) | 49.4 | -38.9 |
| GCTTTCCGAAAGGATAGC (((.(((....))).))) | 51.5 | -35.9 |
| GCTTTCGAAAGAACAGC ((((((....))).))) | 36.8 | -23.7 |
| GCTTTCGGAAACAAAAGC (((((.(....).))))) | 35.5 | -23.9 |
| GCTTTGCGAAAGCACCGC ((..(((....)))..)) | 39.2 | -12.4 |
| GCTTTGCGAAAGCGCAGC (((..((....))..))) | 38.7 | -11.8 |
| GCTTTGCGAAAGCTACGC ((.(.((....)).).)) | 45.4 | -13.2 |
| GCTTTGGGAAACTGAAGC ((((..(....)..)))) | 35.2 | -31.6 |
| GCTTTTGGAAACAAAAGC (((((((....))))))) | 61.5 | -42.2 |
| GCTTTTGGAAACAGAAGC ((((.((....)).)))) | 41.4 | -25.1 |
| GGAAAAACGAAAGTTTCC (((..(((....)))))) | 35.6 | -14.9 |
| GGAAACGAAAGTTACTCC ((((((....)))..))) | 22.8 | -10.2 |
| GGAAACGAAAGTTCGTCC ((((((....)))..))) | 24.8 | -13 |
